From ChEMBL document CHEMBL2390938, “Synthesis and anti-inflammatory evaluations of β-lapachone derivatives” (Bioorg Med Chem, 2013)
Each block holds one compound with its values, some of them ahead of it. Calls of active or inactive are those of the source. The calls are words filed in the database; no cut-off is given here.

Key:
[1] = target: Transcription factor p65 (Mus musculus) (UniProt Q04207); assay: Inhibition of NFkappaB p65 nuclear translocation in mouse RAW264.7 cells after 24 hrs by DAPI staining-based laser confocal immunofluorescent microscopic analysis; format: cell-based
In short: (§1)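 Cells grown on glass coverslips 24 h, then given LPS 0.1 µg/mL and/or compound 0.5 µM. Fixed in 4% paraformaldehyde, permeabilized with 0.2% Triton X-100. Anti-p65 antibody applied 24 h, then Alexa 568 secondary 1 h. Nuclei stained with DAPI. Imaged by confocal microscopy.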

RAW264.7 [2] = assay: Antiinflammatory activity in mouse RAW264.7 cells assessed as inhibition of LPS-induced iNOS expression at 0.5 uM incubated for 2 hrs prior to LPS challenge measured after 24 hrs by Western blot analysis; format: functional, cell-based
In short: (§2)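 Cells at 5 × 10^5/well, pretreated 2 h, then LPS 0.1 µg/mL for 24 h. Lysed in RIPA and protein assayed by Bradford. 20–50 µg separated on 8–15% SDS-PAGE and blotted to PVDF. Probed for murine iNOS or COX-2, HRP secondary, ECL detection, densitometry. Means + S.D. of 3 experiments in triplicate.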

[3] = Induction of nitric oxide scavenging activity assessed as nitrite level at 10 uM at room temperature after 60 mins by Griess assay in presence of light and SNP; format: physicochemical; details: 1 h
In short: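 Sodium nitroprusside 2.5 mM in PBS incubated alone or with compound (10 µM) in light at room temperature for 60 min. Nitrite then measured by Griess reaction. 1400 W (10 µM) as comparator.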

RAW264.7 [4] = assay: Antiinflammatory activity in mouse RAW264.7 cells assessed as inhibition of LPS-induced COX-2 expression at 0.5 uM incubated for 2 hrs prior to LPS challenge measured after 24 hrs by Western blot analysis; format: functional, cell-based; in short: as §2
RAW264.7 [5] = assay: Cytotoxicity against mouse RAW264.7 cells assessed as cell viability after 24 hrs by MTS assay; format: cell-based; details: RAW264.7, 24 h
In short: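 Cells seeded 5 × 10^4/well and exposed 24 h. MTS added, 1 h at 37 °C, absorbance read at 490 nm. Percent of control = Ab treated/Ab control × 100 (n = 3). IC50 is the concentration cutting absorbance by 50%, taken from the linear portion of the curve.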

RAW264.7 [6] = assay: Antiinflammatory activity in mouse RAW264.7 cells assessed as inhibition of LPS-induced nitric oxide production after 24 hrs by Griess assay; format: functional, cell-based; details: RAW264.7, 24 h
In short: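 Nitrite in medium read by Griess reagent (1% sulfanilamide, 0.1% naphthylethylenediamine in 5% phosphoric acid) mixed 1:1 with medium for 5 min. Absorbance at 550 nm, quantified against a sodium nitrite standard in culture medium.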

RAW264.7 [7] = assay: Antiinflammatory activity in mouse RAW264.7 cells assessed as inhibition of LPS-induced PGE2 production; format: functional, cell-based
RAW264.7 [8] = assay: Antiinflammatory activity in mouse RAW264.7 cells assessed as downregulation of LPS-induced iNOS mRNA expression incubated for 2 hrs prior to LPS challenge measured after 9 hrs by RT-PCR analysis; format: functional, cell-based
In short: (§3)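 Cells at 5 × 10^5/well, pretreated 2 h, then LPS 0.1 µg/mL for 9 h. Total RNA isolated with Trizol. 1 µg RNA reverse-transcribed with oligo dT primers. Amplicons run on 3% agarose gel, band intensity normalized to GAPDH. Means + S.D. of 3 experiments in triplicate.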

RAW264.7 [9] = assay: Antiinflammatory activity in mouse RAW264.7 cells assessed as inhibition of LPS-induced MMP-9 expression incubated for 2 hrs prior to LPS challenge measured after 24 hrs by gelatin zymographic analysis; format: functional, cell-based
In short: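 Cells plated 16–18 h, then treated with LPS 0.1 µg/ml plus compound (0.5, 1.0, 2.0 µM). Medium collected at 24 h and concentrated. Run on 7.5% acrylamide gel containing 2 mg/ml gelatin. Gel renatured in Triton X-100, then buffer overnight at 37 °C, developed 16–18 h in Tris pH 7.5/NaCl/CaCl2. Coomassie stain. MMP-9 band scanned, expressed as % of control.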

[10] = target: T1, MAP kinase p38 (Mus musculus) (UniProt P47811+O08911+Q9WUI1+Q9Z1B7); assay: Inhibition of p38 MAPK phosphorylation in LPS-induced mouse RAW264.7 cells incubated for 2 hrs prior to LPS challenge measured after 24 hrs by Western blot analysis; format: cell-based
In short: (§4)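 Cells at 5 × 10^5/well, pretreated 2 h, then LPS 0.1 µg/mL for 24 h. 15 µg lysate protein run on 8% SDS-PAGE. p38 and p-p38 detected by Western blot with densitometry. Relative density = p-p38/β-actin. Means + S.D. of 3 experiments in triplicate.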

RAW264.7 [11] = assay: Antiinflammatory activity in mouse RAW264.7 cells assessed as inhibition of LPS-induced iNOS expression incubated for 2 hrs prior to LPS challenge measured after 24 hrs by Western blot analysis; format: functional, cell-based; in short: as §2
RAW264.7 [12] = assay: Antiinflammatory activity in mouse RAW264.7 cells assessed as inhibition of LPS-induced COX-2 expression incubated for 2 hrs prior to LPS challenge measured after 24 hrs by Western blot analysis; format: functional, cell-based; in short: as §2
RAW264.7 [13] = assay: Antiinflammatory activity in mouse RAW264.7 cells assessed as downregulation of LPS-induced TNFalpha expression incubated for 2 hrs prior to LPS challenge measured after 24 hrs by ELISA; format: functional, cell-based
In short: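 Cells seeded 5 × 10^5/well, pretreated 2 h with compound (0.5, 1.0, 2.0 or 5.0 µM), then LPS 0.1 µg/mL for 24 h. TNF-α measured in culture medium by ELISA kit. Means + S.D. of 3 separate experiments in triplicate.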

[14] = target: T1, MAP kinase p38 (Mus musculus); assay: Inhibition of p38 MAPK phosphorylation in mouse RAW264.7 cells at 0.5 to 2 uM by Western blot analysis; format: cell-based; in short: as §4
[15] = target: Transcription factor p65 (Mus musculus) (UniProt Q04207); assay: Inhibition of NFkappaB p65 nuclear translocation in LPS-stimulated mouse RAW264.7 cells after 24 hrs by DAPI staining-based laser confocal immunofluorescent microscopic analysis; format: cell-based; in short: as §1
RAW264.7 [16] = assay: Antiinflammatory activity in mouse RAW264.7 cells assessed as inhibition of LPS-induced iNOS expression at 0.5 to 2 uM incubated for 2 hrs prior to LPS challenge measured after 24 hrs by Western blot analysis; format: functional, cell-based; in short: as §2
RAW264.7 [17] = assay: Antiinflammatory activity in mouse RAW264.7 cells assessed as downregulation of LPS-induced iNOS mRNA expression at 2 uM incubated for 2 hrs prior to LPS challenge measured after 9 hrs by RT-PCR analysis; format: functional, cell-based; in short: as §3
RAW264.7 [18] = assay: Antiinflammatory activity in mouse RAW264.7 cells assessed as inhibition of LPS-induced COX-2 expression at 0.5 to 2 uM incubated for 2 hrs prior to LPS challenge measured after 24 hrs by Western blot analysis; format: functional, cell-based; in short: as §2

Sequence of Transcription factor p65 (Mus musculus) (Q04207 whole entry): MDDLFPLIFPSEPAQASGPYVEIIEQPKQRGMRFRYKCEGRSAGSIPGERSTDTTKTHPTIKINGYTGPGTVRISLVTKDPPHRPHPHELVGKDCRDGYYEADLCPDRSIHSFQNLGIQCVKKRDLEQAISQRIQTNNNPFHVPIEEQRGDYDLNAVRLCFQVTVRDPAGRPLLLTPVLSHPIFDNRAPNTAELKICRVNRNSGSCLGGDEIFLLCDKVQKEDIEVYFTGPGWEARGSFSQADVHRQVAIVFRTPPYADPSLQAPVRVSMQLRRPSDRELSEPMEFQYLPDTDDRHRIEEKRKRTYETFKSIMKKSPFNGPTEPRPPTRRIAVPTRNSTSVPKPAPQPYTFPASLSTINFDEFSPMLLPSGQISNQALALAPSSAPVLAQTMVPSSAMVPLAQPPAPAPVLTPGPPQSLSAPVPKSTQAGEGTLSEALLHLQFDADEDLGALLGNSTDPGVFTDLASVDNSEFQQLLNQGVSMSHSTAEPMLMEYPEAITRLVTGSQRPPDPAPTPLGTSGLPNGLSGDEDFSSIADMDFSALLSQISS

inhibition [1]: Active
SMILES: Nc1ncnc2c1ncn2[C@@H]1O[C@H](CO)C[C@H]1O

Activity [3]: Not Active
IC50 (RAW264.7 [6]): 0.85 µM
SMILES: O=C1C=C(Oc2ccccc2)c2ccccc2C1=O
inhibition (RAW264.7 [2]): Active
inhibition (RAW264.7 [4]): Active
IC50 (RAW264.7 [5]): 28.5 µM

IC50 (RAW264.7 [7]): 0.047 µM
SMILES: COc1ccc(-c2nc3c4ccoc4c4ccccc4c3[nH]2)cc1

inhibition [10]: Dose-dependent effect
Activity [3]: Not Active
IC50 (RAW264.7 [6]): 0.47 µM
SMILES: CC1(C)CCC2=C(O1)c1ccccc1C(=O)C2=O [LAPACHONE]
Activity (RAW264.7 [8]): Dose-dependent effect
inhibition (RAW264.7 [9]): Dose-dependent effect
inhibition (RAW264.7 [11]): Dose-dependent effect
inhibition (RAW264.7 [12]): Dose-dependent effect
Activity (RAW264.7 [13]): Dose-dependent effect
IC50 (RAW264.7 [5]): 4.06 µM

inhibition [14]: inactive
inhibition [10]: Dose-dependent effect
Activity [3]: Not Active
inhibition [15]: Active
IC50 (RAW264.7 [6]): 0.74 µM
SMILES: COc1ccc(OC2=CC(=O)C(=O)c3ccccc32)cc1
Activity (RAW264.7 [8]): Dose-dependent effect
inhibition (RAW264.7 [9]): Dose-dependent effect
inhibition (RAW264.7 [11]): Dose-dependent effect
inhibition (RAW264.7 [12]): Dose-dependent effect
Activity (RAW264.7 [13]): Dose-dependent effect
IC50 (RAW264.7 [5]): 31.7 µM

Activity [3]: Not Active
IC50 (RAW264.7 [6]): 1.29 µM
SMILES: COc1ccc(OC2=CC(=O)/C(=N\O)c3ccccc32)cc1
inhibition (RAW264.7 [2]): Active
inhibition (RAW264.7 [4]): Active
IC50 (RAW264.7 [5]): 20.6 µM

IC50 (RAW264.7 [6]): 0.87 µM
SMILES: COc1ccc(NC2=CC(=O)/C(=N\O)c3ccccc32)cc1
IC50 (RAW264.7 [5]): 4.69 µM

IC50 (RAW264.7 [6]): 0.63 µM
SMILES: O=C1C=C(Nc2ccccc2)c2ccccc2/C1=N/O
IC50 (RAW264.7 [5]): 1.67 µM

IC50 (RAW264.7 [6]): 0.81 µM
SMILES: COc1ccc(NC2=CC(=O)C(=O)c3ccccc32)cc1
IC50 (RAW264.7 [5]): 1.84 µM

Activity [3]: Not Active
IC50 (RAW264.7 [6]): 0.2 µM
SMILES: CC(=N)NCc1cccc(CN)c1 [1400W]
inhibition (RAW264.7 [16]): Active
Activity (RAW264.7 [17]): Active
IC50 (RAW264.7 [5]): 47.5 µM
inhibition (RAW264.7 [18]): Active
